These results are taken from ChEMBL document CHEMBL1128434, “Gonadotropin-releasing hormone antagonists: novel members of the azaline B family” (1995).

Experiment [1] has as its target T1, Gonadotropin-releasing hormone receptor (Rattus norvegicus) (UniProt P30969).
T1 sequence (whole entry): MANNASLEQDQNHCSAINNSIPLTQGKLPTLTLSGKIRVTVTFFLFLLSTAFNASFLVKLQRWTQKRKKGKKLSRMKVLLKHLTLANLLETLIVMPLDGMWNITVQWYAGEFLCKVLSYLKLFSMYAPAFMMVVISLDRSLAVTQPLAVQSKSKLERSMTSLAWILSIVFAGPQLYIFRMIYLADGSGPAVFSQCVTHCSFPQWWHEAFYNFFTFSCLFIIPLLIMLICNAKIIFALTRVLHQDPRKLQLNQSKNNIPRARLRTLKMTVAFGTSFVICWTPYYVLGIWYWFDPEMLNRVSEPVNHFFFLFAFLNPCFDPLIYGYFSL
Kind of experiment: Duration of action measured using castrated male rat assay to inhibit luteinizing hormone release.; fully active at 72 hr. It counts as functional.

For experiment [2], the species on record is Rattus norvegicus. The experiment is described as follows: Effect in the anti ovulatory assay (AOA) in rats expressed as no. of rats ovulating/No of rats treated at 1.0 mg; 3/9. The class given is functional.
Experiment [3] concerns the target T1, Gonadotropin-releasing hormone receptor (Rattus norvegicus). The experiment is described as follows: Effect in the anti ovulatory assay (AOA) in rats expressed as no. of rats ovulating/No of rats treated at 2.5 mg; 0/8. The class given is functional.
The species entered for experiment [4] is Rattus norvegicus. Kind of experiment: Effect in the anti ovulatory assay (AOA) in rats expressed as no. of rats ovulating/No of rats treated at 10 mg; 1/6. The class given is functional.
For experiment [5], the species on record is Rattus norvegicus. The experiment is described as follows: Effect in the anti ovulatory assay (AOA) in rats expressed as no. of rats ovulating/No of rats treated at 1.0 mg; 1/8. The class given is functional.
The species entered for experiment [6] is Rattus norvegicus. The experiment is described as follows: Effect in the anti ovulatory assay (AOA) in rats expressed as no. of rats ovulating/No of rats treated at 0.5 mg; 10/14. It counts as functional.
The target of experiment [7] is T1, Gonadotropin-releasing hormone receptor (Rattus norvegicus). The experiment is described as follows: In vitro potency to inhibit GnRH-mediated LH secretion by cultured pituitary cells relative to [Ac-delta-Pro1,DFpa2,DTrp36]GnRH. To be noted: Pituitary gland cell. The class given is functional, cell-based. A digest of the protocol: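 Dispersed rat pituitary cells in culture; antagonist inhibition of GnRH-stimulated LH secretion. Potency expressed relative to standard antagonist [Ac-Δ3Pro1,D4FPhe2,DTrp3,6]GnRH taken as 1.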

Experiment [8] is filed under the species Rattus norvegicus. Kind of experiment: Effect in the anti ovulatory assay (AOA) in rats expressed as no. of rats ovulating/No of rats treated at 1.0 mg; 7/8. The class given is functional.
For experiment [9], the species on record is Rattus norvegicus. The experiment is described as follows: Effect in the anti ovulatory assay (AOA) in rats expressed as no. of rats ovulating/No of rats treated at 2.5 mg; 0/6. The class given is functional.
Experiment [10] is filed under the species Rattus norvegicus. The experiment is described as follows: Effect in the anti ovulatory assay (AOA) in rats expressed as no. of rats ovulating/No of rats treated at 2.5 mg; 0/6.
The species named for experiment [11] is Rattus norvegicus. The experiment is described as follows: Effect in the anti ovulatory assay (AOA) in rats expressed as no. of rats ovulating/No of rats treated at 0.5 mg; 8/8. It counts as functional.
For experiment [12], the species on record is Rattus norvegicus. The experiment is described as follows: Effect in the anti ovulatory assay (AOA) in rats expressed as no. of rats ovulating/No of rats treated at 1.0 mg; 4/8. It counts as functional.
Experiment [13] is filed under the species Rattus norvegicus. The experiment is described as follows: Effect in the anti ovulatory assay (AOA) in rats expressed as no. of rats ovulating/No of rats treated at 50 mg; 4/4. It counts as functional.
For experiment [14], the species on record is Rattus norvegicus. Kind of experiment: Effect in the anti ovulatory assay (AOA) in rats expressed as no. of rats ovulating/No of rats treated at 2.5 mg; 4/4. The class given is functional.
The species named for experiment [15] is Rattus norvegicus. The experiment is described as follows: Effect in the anti ovulatory assay (AOA) in rats expressed as no. of rats ovulating/No of rats treated at 5.0 mg; 0/6. It counts as functional.

Regarding `CC(=O)N[C@H](Cc1ccc2ccccc2c1)C(=O)N[C@H](Cc1ccc(Cl)cc1)C(=O)N[C@H](Cc1cccnc1)C(=O)N[C@@H](CO)C(=O)N[C@@H](Cc1ccc(NC=O)cc1)C(=O)N[C@H](Cc1ccc(NC=O)cc1)C(=O)N[C@@H](CC(C)C)C(=O)N[C@@H](CCCCNC(C)C)C(=O)N1CCC[C@H]1C(=O)N[C@H](C)N`, in experiment [1], the Duration of action is 72 h. For the same molecule, the figures for the “No. of rats ovulated” value in [2] and in experiment [3] were 3 and 0, respectively.

Regarding `CC(=O)N[C@H](Cc1ccc(N)cc1)C(=O)N[C@H](Cc1ccc(Cl)cc1)C(=O)N[C@H](Cc1cccnc1)C(=O)N[C@@H](CO)C(=O)N[C@@H](Cc1ccc(Nc2n[nH]c(N)n2)cc1)C(=O)N[C@H](Cc1ccc(Nc2n[nH]c(N)n2)cc1)C(=O)N[C@@H](CC(C)C)C(=O)N[C@@H](CCCCNC(C)C)C(=O)N1CCC[C@H]1C(=O)N[C@H](C)N`, the “No. of rats ovulated” value in [4] is 1.

For `CC(=O)N[C@H](Cc1ccc2ccccc2c1)C(=O)N[C@H](Cc1ccc(Cl)cc1)C(=O)N[C@H](Cc1cccnc1)C(=O)N[C@@H](CO)C(=O)N[C@@H](Cc1ccc(NC(=O)CCCNc2n[nH]c(N)n2)cc1)C(=O)N[C@H](Cc1ccc(NC(=O)CCCNc2n[nH]c(N)n2)cc1)C(=O)N[C@@H](CC(C)C)C(=O)N[C@@H](CCCCNC(C)C)C(=O)N1CCC[C@H]1C(=O)N[C@H](C)N`, the Duration of action in experiment [1] was 72 h. Further, the results for the “No. of rats ovulated” value in [5] and in experiment [6] were 1 and 10, respectively. In experiment [7], this molecule registered a Relative potency of 0.21.

As for `CC(=O)N[C@H](Cc1ccc2ccccc2c1)C(=O)N[C@H](Cc1ccc(Cl)cc1)C(=O)N[C@H](Cc1cccnc1)C(=O)N[C@@H](CO)C(=O)N[C@@H](Cc1ccc(N)cc1)C(=O)N[C@H](Cc1ccc(N)cc1)C(=O)N[C@@H](CC(C)C)C(=O)N[C@@H](CCCCNC(C)C)C(=O)N1CCC[C@H]1C(=O)N[C@H](C)N`, the Duration of action in experiment [1] turned out to be 72 h. In addition, the Relative potency in experiment [7] is 0.74. Also, the figures for the “No. of rats ovulated” value in experiment [8], in [9] and in experiment [10] were 7, 0 and 0, respectively.

In the case of `CC(=O)N[C@H](Cc1ccc2ccccc2c1)C(=O)N[C@H](Cc1ccc(Cl)cc1)C(=O)N[C@H](Cc1cccnc1)C(=O)N[C@@H](CO)C(=O)N[C@@H](Cc1ccc(NC(=O)c2cnccn2)cc1)C(=O)N[C@H](Cc1ccc(NC(=O)c2cnccn2)cc1)C(=O)N[C@@H](CC(C)C)C(=O)N[C@@H](CCCCNC(C)C)C(=O)N1CCC[C@H]1C(=O)N[C@H](C)N`, the “No. of rats ovulated” value worked out at 8 in experiment [11] and 4 in [12].

`CC(=O)N[C@H](Cc1ccc2ccccc2c1)C(=O)N[C@H](Cc1ccc(Cl)cc1)C(=O)N[C@H](Cc1cccnc1)C(=O)N[C@@H](CO)C(=O)N[C@@H](Cc1ccc(NC(=O)Nc2ccccc2Cl)cc1)C(=O)N[C@H](Cc1ccc(NC(=O)Nc2ccccc2Cl)cc1)C(=O)N[C@@H](CC(C)C)C(=O)N[C@@H](CCCCNC(C)C)C(=O)N1CCC[C@H]1C(=O)N[C@H](C)N` had a Relative potency in [7] of 0.1. For the same molecule, the “No. of rats ovulated” value in experiment [13] was 4.

Turning to `CC(=O)N[C@H](Cc1ccc2ccccc2c1)C(=O)N[C@H](Cc1ccc(Cl)cc1)C(=O)N[C@H](Cc1cccnc1)C(=O)N[C@@H](CO)C(=O)N(C)[C@@H](Cc1ccc(Nc2n[nH]c(N)n2)cc1)C(=O)N[C@H](Cc1ccc(Nc2n[nH]c(N)n2)cc1)C(=O)N[C@@H](CC(C)C)C(=O)N[C@@H](Cc1ccc(CNC(C)C)cc1)C(=O)N1CCC[C@H]1C(=O)N[C@H](C)N`, the figures for the “No. of rats ovulated” value in experiment [14] and in experiment [15] were 4 and 0, respectively.
